Holding throughout (assay type): functional, cell-based
The nature of experiment [1]: Cytotoxicity against human Caov3 cells after 72 hrs by MTT assay. The settings on record: Caov-3, 72 h. In outline: (§1)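 Cells grown in RPMI-1640 with 10% FBS, 2 mM L-glutamine and gentamicin; seeded at 1 × 10⁴ cells/well and left to attach overnight at 37 °C, 5% CO₂. Compounds were dissolved in DMSO, diluted into FBS-free medium and tested at 5 × 10⁻⁵, 10⁻⁵, 10⁻⁶ and 10⁻⁷ M for 72 h. MTT was added for 3 h, formazan dissolved in DMSO and read at 590 nm. Triplicates; IC50 derived graphically from % viability loss versus untreated controls.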

The subject of experiment [2] is A549. Nature of the experiment: Cytotoxicity against human A549 cells after 72 hrs by MTT assay. The settings on record: A549, 72 h. Summed up: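 Compounds were dissolved in DMSO, diluted into FBS-free medium and tested at 5 × 10⁻⁵, 10⁻⁵, 10⁻⁶ and 10⁻⁷ M for 72 h. MTT was added for 3 h, formazan dissolved in DMSO and read at 590 nm. Triplicates; IC50 derived graphically from % viability loss versus untreated controls.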

A short description of experiment [3]: Cytotoxicity against human KB3-1 cells after 72 hrs by MTT assay. The note with it: KB 3-1, 72 h. Summed up:
as §1

Experiment [4] can be described thus: Cytotoxicity against human multi drug resistant subclone KB 8.5 cells after 72 hrs by MTT assay. Summed up:
as §1

As to `CCOP(=O)(OCC)N1C/C(=C\c2ccncc2)C(=O)/C(=C/c2ccncc2)C1`, the half-inhibitory concentration (IC50) in experiment [1] was found to be 4.3 µM; in experiment [2] it was 8.2 µM; in experiment [3], 2.1 µM; in experiment [4], 5.1 µM.
Compound `N[C@@H](Cc1ccc(N(CCCl)CCCl)cc1)C(=O)O` had an IC50 in experiment [1] of 50 µM. That is a double-digit micromolar value.
For the compound `O=C1/C(=C/c2ccncc2)CNC/C1=C\c1ccncc1`, the half-maximal inhibitory concentration (IC50) in experiment [1] stood at 6 µM; in experiment [2], 10.3 µM; in experiment [3], 5 µM; in experiment [4], 8.5 µM.
The like results for `CCOP(=O)(OCC)N1C/C(=C\c2cccnc2)C(=O)/C(=C/c2cccnc2)C1` were, in that order, 8.1 µM, 10.4 µM, 5 µM and 5.3 µM.
The like results for `CCOP(=O)(CCCCN1C/C(=C\c2cccnc2)C(=O)/C(=C/c2cccnc2)C1)OCC` were, in that order, 6.2 µM, 15.4 µM, 6.1 µM and 9.5 µM.
With `O=C1/C(=C/c2cccnc2)CNC/C1=C\c1cccnc1`, the IC50 in experiment [1] came to 9.2 µM; in experiment [2], 11.1 µM; in experiment [3] it was 24.4 µM; in experiment [4], 30 µM.
Compound `COc1cccc2c1C(=O)c1c(O)c3c(c(O)c1C2=O)C[C@@](O)(C(=O)CO)C[C@@H]3O[C@H]1C[C@H](N)[C@H](O)[C@H](C)O1` [DOXORUBICIN] gave a concentration for half-maximal inhibition (IC50) in experiment [4] of 3.3 µM.
On to `CN1C/C(=C\c2cccnc2)C(=O)/C(=C/c2cccnc2)C1`, for which the half-maximal inhibitory concentration (IC50) is above 20 µM in experiment [1], above 20 µM in experiment [2], 20.2 µM in experiment [3] and 40.4 µM in experiment [4].
For the compound `CCOP(=O)(CCN1C/C(=C\c2cccnc2)C(=O)/C(=C/c2cccnc2)C1)OCC`, the IC50 in experiment [1], in experiment [2], in experiment [3] and in experiment [4] was above 40 µM throughout.
`CN1C/C(=C\c2ccncc2)C(=O)/C(=C/c2ccncc2)C1`: the IC50 in experiment [1] stood at 5.1 µM; in experiment [2] it was 4.2 µM; in experiment [3], 3 µM; in experiment [4] it was 7.4 µM.

Values taken from ChEMBL document CHEMBL1629420, “Structure-cytotoxicity relationship in a series of N-phosphorus substituted E,E-3,5-bis(3-pyridinylmethylene)- and E,E-3,5-bis(4-pyridinylmethylene)piperid-4-ones” (Eur J Med Chem, 2010).
